Source: PubChem BioAssay
S100A4 MyoIIA: blocks human S100A4 binding to myosin IIA peptide; hit rate 0.14% among 360,000; inhibition, % at 10.7 µM; P26447; S100A4/TAMRA-MyoIIA peptide fluorescence polarization;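 active means mean inhibition of at least 70% across replicates, with every replicate also reaching that level; inconclusive means mean inhibition reaches 70% but some replicates fall short; inactive means mean inhibition below 70%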
Target sequence (P26447 whole entry, looked up): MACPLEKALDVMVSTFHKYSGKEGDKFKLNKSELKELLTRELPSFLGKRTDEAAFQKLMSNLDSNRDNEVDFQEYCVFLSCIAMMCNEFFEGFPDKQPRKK
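System – human S100A4 monomer protein, biochemical binding assay · Buffer or medium – Calcium-containing HEPES buffer, pH 7.2 · Timing – 5 min between mix addition and reading · Also added – TAMRA-labelled myosin IIA heavy-chain peptide probe, 5 nM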
dFosB act-1: activators of mouse delta FosB homodimer; P13346; purified delta FosB, TAMRA-CDK5 oligo fluorescence polarization; percent of positive-control signal above neutral wells; activation, % at 25 µM; hit rate 0.99% among 340,000;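 active means mean activation above about 17%, with every replicate also reaching it, limit read from the data, passing the limit was not always enough; inconclusive means only one of the two conditions met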
SR-BI DiI-HDL act: SR-BI HDL lipid transfer activation; CHO ldlA[mSR-BI] cells, DiI-HDL uptake fluorescence, 3 h; 100 = double the neutral-control signal; activation, % at 12.5 µM; hit rate 0.096% among 320,000; AID 504775;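 active means mean replicate activation of at least 60% and every replicate at or above 60%; inconclusive means mean or all-replicate condition met, but not both; inactive means mean below 60% and not all replicates reaching 60%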
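Material: SR-BI-overexpressing, LDLR-lacking CHO cells; schedule: compound exposure 3 h, 37 °C; reagent: DiI-labelled HDL at 10 µg/mL final; technique: bottom-read fluorescence, 550/595 nm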
PvdQ inh: blocks Pseudomonas aeruginosa PvdQ acylase activity; purified PvdQ acylase, fluorescence plate reader; inhibition, % at 10 µM; hit rate 0.063% among 340,000; in the data active means inhibition above about 30%, passing the limit was not always enough; inconclusive means no clear call, values can overlap the other calls
RAD54 branch: inhibitors of human RAD54 branch migration; hit rate 0.14% among 360,000; Q92698; inhibition, % at 10.4 µM; RAD54 Holliday junction branch migration, FAM/BHQ fluorescence;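 active means mean normalized replicate activity at least 40 and at least half of replicates scoring 40 or more; inconclusive means only one of the two criteria met; inactive means mean below 40 and under half of replicates reaching 40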;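 further: inhibitors cause a drop in the FAM fluorescence signal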
SR-BI HDL uptake: blocks mouse SR-BI lipid uptake from DiI-HDL; Q61009; ldlA[mSR-BI] CHO cells, DiI-HDL uptake fluorescence, 3 h; inhibition, % at 12.5 µM; hit rate 0.96% among 320,000;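 active means mean replicate inhibition of at least 70% and a set share of replicates each scoring 70 or more; inconclusive means meets just one of the two criteria; inactive means fails both criteria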
Target sequence (Q61009 whole entry, looked up): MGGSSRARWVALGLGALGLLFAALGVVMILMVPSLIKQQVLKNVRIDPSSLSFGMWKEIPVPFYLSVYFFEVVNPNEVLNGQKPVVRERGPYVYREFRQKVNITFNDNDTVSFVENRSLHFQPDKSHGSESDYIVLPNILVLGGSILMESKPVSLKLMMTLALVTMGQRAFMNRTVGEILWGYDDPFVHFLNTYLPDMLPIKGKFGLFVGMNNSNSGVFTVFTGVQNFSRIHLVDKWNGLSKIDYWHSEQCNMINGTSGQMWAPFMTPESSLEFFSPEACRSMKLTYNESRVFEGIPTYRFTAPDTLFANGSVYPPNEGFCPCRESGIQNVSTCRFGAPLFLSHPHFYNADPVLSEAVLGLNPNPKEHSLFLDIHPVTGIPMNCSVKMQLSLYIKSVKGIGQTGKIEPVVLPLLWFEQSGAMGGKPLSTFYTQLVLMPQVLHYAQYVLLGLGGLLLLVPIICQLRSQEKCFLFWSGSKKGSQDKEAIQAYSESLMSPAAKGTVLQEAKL
dFosB act-2: activators of mouse delta FosB homodimer DNA binding | 2,400 tested, under 10 active | purified delta FosB, TAMRA-CDK5 oligo fluorescence polarization; normalised: neutral wells 0, positive control 100 | shares compounds with dFosB act-1 | activation, % at 24.9 µM;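 active means highest replicate activation at or above 34% and every replicate reaching that threshold; inconclusive means meets only one of the two criteria; inactive means meets neither criterion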;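 further: higher polarization means more probe DNA bound by delta FosB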
Hits are given with their value; n = inactive; u = inconclusive; x = not tested or not shown. Sampled rows, rich in hits. Any-hit rate of the full collection: about 1.6%.

SMILES	S100A4 MyoIIA	dFosB act-1	SR-BI DiI-HDL act	PvdQ inh	RAD54 branch	SR-BI HDL uptake	dFosB act-2
CC(=O)c1cccc(NC(=O)Cn2cnc(S(=O)(=O)N3CCC(C)CC3)c2)c1	x	50.3	x	n	n	n	n
Cc1ccc(F)cc1NC(=O)CSc1nc(Nc2ccccc2)nc(N2CCOCC2)n1	n	n	n	n	n	n	x
COc1ccc(Cc2nc(-c3ccc(NC(=O)c4cccnc4)cc3)no2)cc1	x	n	n	n	x	n	x
COc1ccc(-c2[nH]ncc2/C=N/NC(=O)c2ccncc2)c(OC)c1	n	18.6	n	n	n	n	n
C/C(=N/NC(=O)c1ccc2c(c1)OCO2)c1ccc(NC(=O)c2ccc(F)cc2)cc1	n	43	n	n	n	n	n
CSc1cccc(NC(=O)c2nnn(CC(=O)Nc3cc(C)cc(C)c3)c2N)c1	n	64	n	n	n	n	n
C[C@@H]1CCCCO[C@@H](CN(C)S(=O)(=O)c2ccc(Cl)cc2)[C@@H](C)CN([C@@H](C)CO)C(=O)c2cc(NC(=O)Nc3ccc4c(c3)OCO4)ccc2O1	n	x	x	x	n	x	x
NS(=O)(=O)c1ccc(CCNC(=O)c2cc(-c3ccc(Br)cc3)nc3ccccc23)cc1	x	79	n	n	x	n	n
O=C(NCC[C@@H]1CC[C@@H](NS(=O)(=O)c2cccc(F)c2)[C@H](CO)O1)C1CCCC1	n	x	x	x	n	x	x
NNc1nc(Nc2ccc([N+](=O)[O-])cc2)nc(N2CCCCCC2)n1	n	67	n	n	n	n	n
CC(=O)Nc1ccc(NC(=O)c2ccc(NC(=O)c3ccccc3)cc2)cc1	n	27	n	n	n	n	n
O=C(N/N=C/c1ccco1)c1cc(-c2ccc(Cl)cc2)n[nH]1	n	25	n	n	x	n	n
C[C@@H]1CN([C@H](C)CO)C(=O)c2cc(NC(=O)CCC(F)(F)F)ccc2O[C@H]1CN(C)S(=O)(=O)c1ccccc1	n	x	x	x	n	x	x
Nc1c2c(nc3cccc(Cl)c13)N(c1ccccc1)CC2	n	n	n	n	x	u	x
CC(=O)Nc1cc(-c2cccc(C(=O)NCCN(C)C)c2)cn2c(-c3cccc(C(F)(F)F)c3)cnc12	n	x	x	x	n	x	x
Cn1ncc2c(Nc3ccc(Br)cc3)nc(Nc3ccc(Br)cc3)nc21	n	53	n	n	n	n	n
O=C(CCCCCn1c(=S)[nH]c2ccccc2c1=O)NCc1ccc2c(c1)OCO2	x	44	n	n	n	n	n
O=C1COc2ccc(C(=O)COC(=O)c3cc(S(=O)(=O)NCc4ccccc4)ccc3O)cc2N1	n	66	x	n	x	x	n
COc1ccc(-c2cc3c(=O)n(CC(=O)NCc4ccccc4F)ncn3n2)cc1	n	n	n	n	n	n	x
O=c1[nH]c(/C=C/c2cccc3ccccc23)nc2ccccc12	n	25	n	n	x	n	n
CO[C@@H]1CN(C)C(=O)c2ccc(NC(=O)Nc3c(C)noc3C)cc2OC[C@H](C)N(C)C[C@@H]1C	n	x	x	x	n	x	x
O=C(CSc1nc(-c2ccccc2)cc(=O)[nH]1)NCc1ccc2c(c1)OCO2	x	48.6	n	n	n	n	n
COc1ccc(NC(=O)Cn2nnc(C(=O)NCc3ccc(C)cc3)c2N)cc1OC	n	n	n	n	n	n	x
C/C(=N\NC(=S)Nc1ccc(F)cc1)c1ccc2c(c1)OCCO2	n	n	n	n	n	n	x
COC(=O)COc1ccc(/C=C2/SC(=O)N(CC(=O)N3CCCC3)C2=O)cc1Br	x	n	n	n	x	n	x
SMILES	S100A4 MyoIIA	dFosB act-1	SR-BI DiI-HDL act	PvdQ inh	RAD54 branch	SR-BI HDL uptake	dFosB act-2
O=C(Nc1ccc(Cl)cc1)NN1CC(=O)N(c2cccc(C(F)(F)F)c2)CC1=O	n	31	n	n	x	n	n
COc1ccc(-n2nc(C(=O)NCC(=O)NCc3cccc(F)c3)c3ccccc3c2=O)cc1Cl	n	26	n	n	n	n	n
CS(=O)(=O)c1ccc2nc(NC(=O)c3cc(-c4ccccc4)nn3-c3ccccc3)sc2c1	n	29.2	n	n	n	n	n
CN1C(=O)c2cc(NC(=O)NCc3ccccc3)ccc2OC[C@@H]2O[C@@H](CC(=O)O)CC[C@H]21	n	x	x	x	n	x	x
COc1cccc(Nc2nc(N)c([N+](=O)[O-])c(NCc3ccccc3)n2)c1	n	50.6	n	n	n	n	n
O=C(NCCc1ccccc1)C1CCC(CNc2nc(=S)[nH]c3ccccc23)CC1 (stereo unspecified)	n	24	n	n	n	n	n
Cn1c(=O)c([N+](=O)[O-])c(NCCc2ccccc2)c2ccccc21	x	n	n	n	n	n	x
O=[N+]([O-])c1ccc(N/N=C/c2sc(N3CCOCC3)nc2-c2ccccc2)c(S(=O)(=O)Nc2ccccc2Cl)c1	x	n	n	n	x	n	x
CCN(CC)CCN(C(=O)c1ccc(S(=O)(=O)N2CCCCC2)cc1)c1nc2cc3c(cc2s1)OCO3	x	32	n	n	x	n	n
COc1ccc(NC(=O)CSc2nnc(NC(=O)C3CCC3)s2)cc1	n	n	x	n	n	x	x
CCN1/C(=C/c2ccc3cc(C)ccc3[n+]2CC)Sc2cc(C)c(C)cc21	n	n	n	n	x	n	x
Cc1noc(C)c1NC(=O)N(C)C[C@@H]1Oc2ccc(NS(=O)(=O)c3ccccc3)cc2CC(=O)N([C@H](C)CO)C[C@@H]1C	n	x	x	x	n	x	x
CC(=O)Nc1ccc(NC(=O)c2ccc(N(Cc3ccccc3C)S(C)(=O)=O)cc2)cc1	n	20	n	n	x	n	n
Cc1noc(C)c1NC(=O)Nc1cccc2c1O[C@@H](CN(C)Cc1ccc(C(=O)Nc3ccccc3N)cc1)[C@@H](C)CN([C@H](C)CO)C2=O	n	x	x	x	x	x	x
Cc1cccc(OCC(=O)NNC(=O)Nc2cccc(Cl)c2)c1C	x	18	n	n	n	n	n
CN1C(=O)c2cc(NC(=O)C3CCC3)ccc2OC[C@H]2O[C@H](CC(=O)NCCc3ccncc3)CC[C@H]21	n	x	x	x	x	x	x
Cc1cc(C)c2c(n1)sc1c(-c3ccccc3)c(C#N)c(N)nc12	x	29	n	n	x	n	n
CCOc1ccc2nc(NC(=O)c3ccc(OC)c(S(=O)(=O)N4CCOCC4)c3)sc2c1	x	26	n	n	n	n	n
O=C(NCCN1CCCC1)[C@H]1N[C@H]2c3ccc(C4=CCCCC4)c(=O)n3C[C@H]2[C@@H]1CO	n	x	x	x	n	x	x
CSc1nsc2nc(=O)c(/C=C3\C(C)=Nc4ccc(C)cc43)c(N)n12	n	n	n	n	n	n	x
Cc1nn(CC(=O)Nc2ccc(Cl)cc2)c(=O)c2cc(-c3ccccc3)nn12	n	30	n	n	n	n	n
CCS(=O)(=O)Nc1ccc(-c2nnc(SCC(=O)c3ccc(NC(C)=O)c(OC)c3)o2)cc1	x	34	n	n	x	n	n
CC(C)c1cc(-c2cc(-c3ccc(Cl)cc3)on2)nc(NC2CCCC2)n1	n	n	n	n	n	n	x
CC(=O)Nc1sc(C)c(C)c1C(=O)OCC(=O)NCc1ccc(Cl)cc1	n	89.6	n	n	n	n	n
